Each block holds one compound with its values, some of them ahead of it.
What was measured:
[1] = system: HepG2, MCF-7, and SW480 cells; assay: In vitro cytotoxicity; assay type: cell-based; details: MTT assay, three cell lines, 48 h
In short: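 Cells grown in RPMI 1640 or L-15 with 10% FBS were seeded at 5,000 cells/well and left to attach overnight. Graded concentrations of test compound were applied in quintuplicate for 48 h at 37°C and 5% CO2. MTT was added for 4 h and absorbance read at 490 nm. IC50 was taken as the concentration giving 50% growth inhibition; the assay was run three times.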

[2] = Water solubility of the prodrug; assay type: physicochemical; details: prodrug relative to 10-HCPT
[3] = Drug release from conjugates in phosphate-buffered saline; assay type: physicochemical
In short: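 Conjugate at 0.5 mg/mL final in 0.01 mol/L PBS at pH 3.0, 4.0, 5.0, 6.0 and 7.4, held at 37°C for 48 h. Supernatants were analysed by UPLC/MS in MRM mode using the 477.0/433.1 transition for the released ester.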

[4] = Drug release from conjugates in plasma; assay type: in vitro ADME, human; details: for amount of compound B released from the conjugate: plasma
In short: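 Conjugate stock (5.0 mg/mL) was added to human serum to 0.5 mg/mL final, with camptothecin internal standard at 1.0 µg/mL final, at 37°C. Samples were taken from 0.5 to 48 h, protein-precipitated with acetonitrile, centrifuged, dried under N2 at 40°C and reconstituted in acetonitrile. Analysis was by UPLC/MS against serum standards of 0.5–1,000 ng/mL using the internal standard method.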

[5] = Characterization of compound F self-assembly micelles; assay type: physicochemical; details: in water
[6] = In vivo pharmacokinetics and biodistribution; set-up: species or system tumor-bearing nude mice; details: for AUC0–inf / MRT0–inf: i.v. 5.0 mg/kg 10-HCPT injection or 35.1 mg/kg compound F solution, mice, n=6; for T2/1: blood circulation, i.v. single dose equal to 10-HCPT 5 mg/kg, tumor-bearing mice; for AUC(0-inf) / MRT inf: female, BALB/c (nude), mouse, iv, 5 mg/kg
In short: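 Tumor-bearing nude mice (n=6 per group) got one i.v. dose of free parent drug 5 mg/kg or parent-equivalent conjugate. Orbital blood was taken from 10 min to 48 h, and heart, liver, spleen, lung, kidney, brain and tumor were collected. Plasma or saline tissue homogenate was hydrolysed with 0.1 N NaOH (37°C, 20 min), then neutralised with HCl. Camptothecin internal standard was added before acetonitrile extraction. Parent drug was quantified by UPLC/MS and PK parameters derived with software.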

[7] = system: tumor-bearing nude mouse models; assay: In vivo antitumor efficacy; set-up: species or system mice; details: for tumor growth inhibition effect (TIR): tail vein injection, equivalent to 5.0 mg/kg 10-HCPT once a day for 14 days, n=8
In short: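 Dosing began in tumor-bearing nude mice once tumors reached ~50–100 mm3; groups (n=8) were balanced for weight and tumor size. Mice received saline, commercial parent-drug injection 5.0 mg/kg, or conjugate 35.1 mg/kg (parent-equivalent 5.0 mg/kg) by tail vein once daily for 14 days. Tumor volume (a×b²/2) was measured every 2 days; toxicity was judged from behaviour and weight loss.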

[8] = once a day for 14 days, tail vein

Compound: 5-carbonyl caproic acid
- cytotoxicity (in words) [1]: almost no cytotoxicity

Compound: 10-HCPT-thiosemicarbazide-PEG2000-MeO conjugate [compound F]
- cytotoxicity (in words) [1]: strongest cytotoxicity
- water solubility increase [2]: over 3,000 times
- amount of compound B released from the conjugate ([3]; PBS pH 5.0, 37°C, after 4 h): ~100%
- amount of compound B released from the conjugate ([3]; PBS pH 7.4, 37°C, after 1 h): 2%
- amount of compound B released from the conjugate ([3]; PBS pH 7.4, 37°C, after 4 h): 8%
- amount of compound B released from the conjugate ([3]; pH 7.4 PBS, after 48 h): < 30%
- stability (in words) ([3]; phosphate-buffered saline (pH 7.4)): good stability
- amount of compound B released from the conjugate ([4]; 37°C, after 1 h): 5%
- amount of compound B released from the conjugate ([4]; 37°C, after 4 h): 15%
- amount of compound B released from the conjugate ([4]; after 48 h): < 30%
- stability (in words) ([4]; rat plasma): good stability
- concentration at which conjugates self-assemble into micelles [5]: 7500 µg/mL
- AUC0–inf ([6]; Heart): 3,795.7±1,539.3 µg/L h
- MRT0–inf ([6]; Heart): 4.379 ± 1.171 h
- AUC0–inf ([6]; Kidney): 1,260.4±585.8 µg/L h
- MRT0–inf ([6]; Kidney): 2.948 ± 0.548 h
- AUC0–inf ([6]; Liver): 52,688.4±3,111.2 µg/L h
- MRT0–inf ([6]; Liver): 10.07 ± 0.957 h
- AUC0–inf ([6]; Lung): 293,117.9±31,343.1 µg/L h
- MRT0–inf ([6]; Lung): 6.96 ± 0.178 h
- AUC0–inf ([6]; Plasma): 173,410.1±13,824.5 µg/L h
- MRT0–inf ([6]; Plasma): 28.975 ± 1.238 h
- AUC0–inf ([6]; Spleen): 8,993.1±1,534.3 µg/L h
- MRT0–inf ([6]; Spleen): 7.756 ± 1.518 h
- AUC0–inf ([6]; Tumor): 162,823.9±19,289.2 µg/L h
- MRT0–inf ([6]; Tumor): 39.873 ± 4.549 h
- T2/1 [6]: 10.516 ± 1.158 h
- AUC0–inf in tumor relative to 10-HCPT solution ([6]; tumor): 7.76 fold
- MRT0–inf in tumors compared with 10-HCPT solution ([6]; tumor): 4.31 fold
- body weight change (in words) [7, 8]: did not cause significant loss of body weight
- tumor volume (in words) ([7]; once a day for 14 days, tail vein, P<0.05): significantly smaller than that of the group treated with either saline or 10-HCPT solution
- tumor growth inhibition effect (TIR) [7]: 82.66%±7.175

- T2/1 [6]: 1.859 ± 1.385 h
- AUC(0-inf) ([6]; heart): 11.6 µg·h/mL
- MRT inf ([6]; heart): 6.18 ± 1.5 h
- AUC(0-inf) ([6]; kidney): 2.09 µg·h/mL
- MRT inf ([6]; kidney): 5.96 ± 1.09 h
- AUC(0-inf) ([6]; liver): 28.7 µg·h/mL
- MRT inf ([6]; liver): 5.69 ± 0.845 h
- AUC(0-inf) ([6]; lung): 130 µg·h/mL
- MRT inf ([6]; lung): 4.79 ± 0.648 h
- AUC(0-inf) ([6]; plasma): 8.41 µg·h/mL
- MRT inf ([6]; plasma): 6.15 ± 0.964 h
- AUC(0-inf) ([6]; spleen): 5.04 µg·h/mL
- MRT inf ([6]; spleen): 5.68 ± 0.771 h
- AUC(0-inf) ([6]; tumor): 21 µg·h/mL
- MRT inf ([6]; tumor): 9.25 ± 1.03 h
Compound: CC[C@@]1(O)C(=O)OCc2c1cc1n(c2=O)Cc2cc3cc(O)ccc3nc2-1 [10-HCPT, 10-Hydroxycamptothecin, reference compound]
- body weight change (in words) [7, 8]: significant body weight loss
- tumor growth inhibition effect (TIR) [7]: 63.85%±5.233

Reference: PMC5367588 (International Journal of Nanomedicine, 2017)
